# According to PubChem BioAssay AID588743 (Vanderbilt Specialized Chemistry Center, 2011):
# The source made the active and inactive calls.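 Rule for the calls: active = a dose-dependent boost of the low-dose acetylcholine calcium response, with potency and top response fitted; inactive = the rest.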
# Molecular target: Muscarinic acetylcholine receptor M4 (Homo sapiens) (UniProt P08173)
# Assay: potentiation of ACh response at M4 – CHO hM4/Gqi5 cells, calcium mobilization, SAR follow-up (AID 588743)
# Settings: PAM with EC20 ACh
# Method in brief: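 System: CHO cells with human M4 plus Gqi5. Also added: acetylcholine at EC20, then at EC80 86 s later. Timing: 144 s compound preincubation, 37 °C. Signal: calcium mobilization fluorescence, cells loaded with 2.3 µM Fluo-4 AM. Read-out basis: EC50 by four-parameter logistic fit, signal as percent ACh maximum.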
# Muscarinic acetylcholine receptor M4 (Homo sapiens), sequence (P08173 whole entry, looked up): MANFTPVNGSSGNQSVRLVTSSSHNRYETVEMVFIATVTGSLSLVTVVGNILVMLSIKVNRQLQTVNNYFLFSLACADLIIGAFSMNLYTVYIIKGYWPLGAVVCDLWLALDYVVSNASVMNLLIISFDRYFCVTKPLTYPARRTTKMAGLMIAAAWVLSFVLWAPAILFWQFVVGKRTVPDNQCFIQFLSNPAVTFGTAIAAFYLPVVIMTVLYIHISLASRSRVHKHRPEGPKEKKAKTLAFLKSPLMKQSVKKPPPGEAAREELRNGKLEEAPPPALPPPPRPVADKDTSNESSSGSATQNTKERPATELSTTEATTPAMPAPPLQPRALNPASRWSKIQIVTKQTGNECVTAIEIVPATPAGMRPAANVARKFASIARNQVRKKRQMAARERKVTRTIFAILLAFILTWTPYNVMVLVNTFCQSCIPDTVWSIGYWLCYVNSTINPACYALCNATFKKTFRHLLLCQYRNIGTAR
row,Structure (SMILES),EC50 [µM]
1,Cc1nc2sc(C(=O)NC(C)C)c(N)c2c(C)c1Cl,0.183
2,Cc1nc2sc(C(=O)NC3CCOC3)c(N)c2c(C)c1Cl (configuration not stated),0.0287
3,Cc1nc2sc(C(=O)NCCc3ccccn3)c(N)c2c(C)c1Cl,0.686
4,Cc1nc2sc(C(=O)NC(C)(C)C)c(N)c2c(C)c1Cl,0.372
5,Cc1nc2sc(C(=O)NCC3CCCCC3)c(N)c2c(C)c1Cl,1.09
6,Cc1nc2sc(C(=O)NC3CCCCC3)c(N)c2c(C)c1Cl,0.188
7,COCCCNC(=O)c1sc2nc(C)c(Cl)c(C)c2c1N,0.425
8,Cc1nc2sc(C(=O)NC3CC3)c(N)c2c(C)c1Cl,0.0208
9,Cc1nc2sc(C(=O)NC3COC3)c(N)c2c(C)c1Cl,0.906
10,Cc1nc2sc(C(=O)NCCc3ccncc3)c(N)c2c(C)c1Cl,0.211
11,Cc1nc2sc(C(=O)NCCC3CCCN3C)c(N)c2c(C)c1Cl (configuration not stated),0.596
12,Cc1nc2sc(C(=O)NC(C)c3ccncc3)c(N)c2c(C)c1Cl (configuration not stated),0.6
13,Cc1nc2sc(C(=O)NC3CCOCC3)c(N)c2c(C)c1Cl,0.22
14,Cc1nc2sc(C(=O)NC(C)c3ccccn3)c(N)c2c(C)c1Cl (configuration not stated),1.41
15,Cc1nc2sc(C(=O)NC(C)c3cccnc3)c(N)c2c(C)c1Cl (configuration not stated),0.601

# Continued, values first:
row,EC50 [µM],Structure (SMILES)
1,1.07,Cc1nc2sc(C(=O)NCc3ncccn3)c(N)c2c(C)c1Cl
2,0.132,Cc1ccc(CNC(=O)c2sc3nc(C)c(Cl)c(C)c3c2N)cc1
3,0.12,Cc1nc2sc(C(=O)NCc3cccc(F)c3F)c(N)c2c(C)c1Cl
4,0.222,Cc1nc2sc(C(=O)NCc3ccnnc3)c(N)c2c(C)c1Cl
5,0.133,Cc1nc2sc(C(=O)NCc3ccccc3)c(N)c2c(C)c1Cl
6,0.154,Cc1nc2sc(C(=O)NCc3ccccc3Cl)c(N)c2c(C)c1Cl
7,0.0372,Cc1nc2sc(C(=O)NCc3ccncc3)c(N)c2c(C)c1Cl
8,0.328,Cc1nc2sc(C(=O)NCc3cccnc3)c(N)c2c(C)c1Cl
9,0.174,Cc1nc2sc(C(=O)NCc3nccs3)c(N)c2c(C)c1Cl
10,0.25,Cc1nc2sc(C(=O)NCc3cnccn3)c(N)c2c(C)c1Cl
11,0.0891,COc1ccc(CNC(=O)c2sc3nc(C)c(Cl)c(C)c3c2N)cc1
12,1.14,Cc1nc2sc(C(=O)NCc3ccc(C(F)(F)F)cc3)c(N)c2c(C)c1Cl
13,0.173,Cc1nc2sc(C(=O)NCc3ccncn3)c(N)c2c(C)c1Cl
14,0.293,Cc1nc2sc(C(=O)NCc3ccccn3)c(N)c2c(C)c1Cl
15,0.17,Cc1nc2sc(C(=O)NCc3ccc4c(c3)OCO4)c(N)c2c(C)c1Cl
16,0.057,Cc1cc(CNC(=O)c2sc3nc(C)c(Cl)c(C)c3c2N)ccn1

# Same assay, conditions: PAM with EC20 ACh, at 30 µM (top of the series)
row,Structure (SMILES),percent ACh max response
1,Cc1nc2sc(C(=O)NCCc3cccnc3)c(N)c2c(C)c1Cl,inactive
2,Cc1nc2sc(C(=O)Nc3ccccc3N(C)C)c(N)c2c(C)c1Cl,inactive
3,CCOc1ccc(NC(=O)c2sc3nc(C)c(Cl)c(C)c3c2N)cc1,inactive
4,COc1ccc(NC(=O)c2sc3nc(C)c(Cl)c(C)c3c2N)cc1,45.2

# Same assay, conditions: PAM with EC20 ACh, at 36.9 µM (top of the series)
row,Structure (SMILES),percent ACh max response
1,Cc1nc2sc(C(=O)NCc3ccc(Cl)cc3)c(N)c2c(C)c1Cl,32.3
2,Cc1nc2sc(C(=O)NCc3ccc(F)c(F)c3)c(N)c2c(C)c1Cl,31.6
